Key:
[1] = Protein binding in human at 50 to 500 mg, po bid; conditions: plasma
[2] = biological target: T1, Solute carrier family 15 member 1 (Homo sapiens, UniProt P46059); experiment: Inhibition of human recombinant PEPT1 expressed in Pichia pastoris GS115 assessed as [3H]GlySar uptake after 30s by dual-channel liquid scintillation counting analysis
T1 sequence (P46059 whole entry): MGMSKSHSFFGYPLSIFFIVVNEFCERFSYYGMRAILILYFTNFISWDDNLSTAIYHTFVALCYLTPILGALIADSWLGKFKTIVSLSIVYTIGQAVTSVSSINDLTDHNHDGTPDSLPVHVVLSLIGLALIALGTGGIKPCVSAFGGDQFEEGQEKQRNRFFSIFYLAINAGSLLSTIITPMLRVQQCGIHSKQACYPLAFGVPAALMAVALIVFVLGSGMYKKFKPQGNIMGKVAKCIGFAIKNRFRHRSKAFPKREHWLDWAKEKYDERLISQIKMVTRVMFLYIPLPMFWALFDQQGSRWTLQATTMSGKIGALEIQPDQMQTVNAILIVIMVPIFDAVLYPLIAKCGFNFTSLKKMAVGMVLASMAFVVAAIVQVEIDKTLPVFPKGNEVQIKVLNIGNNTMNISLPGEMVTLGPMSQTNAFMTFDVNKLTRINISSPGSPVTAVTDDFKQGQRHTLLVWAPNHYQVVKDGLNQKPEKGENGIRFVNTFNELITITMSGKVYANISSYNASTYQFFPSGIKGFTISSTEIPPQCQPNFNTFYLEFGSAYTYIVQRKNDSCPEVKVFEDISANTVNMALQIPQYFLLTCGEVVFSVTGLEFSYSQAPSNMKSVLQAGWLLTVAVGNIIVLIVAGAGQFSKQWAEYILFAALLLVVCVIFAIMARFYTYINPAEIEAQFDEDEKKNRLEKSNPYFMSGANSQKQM

[3] = biological target: T2, Solute carrier family 15 member 1 (Mus musculus, UniProt Q9JIP7); experiment: Inhibition of mouse recombinant PEPT1 expressed in Pichia pastoris GS115 assessed as [3H]GlySar uptake after 30s by dual-channel liquid scintillation counting analysis
T2 sequence (Q9JIP7 whole entry): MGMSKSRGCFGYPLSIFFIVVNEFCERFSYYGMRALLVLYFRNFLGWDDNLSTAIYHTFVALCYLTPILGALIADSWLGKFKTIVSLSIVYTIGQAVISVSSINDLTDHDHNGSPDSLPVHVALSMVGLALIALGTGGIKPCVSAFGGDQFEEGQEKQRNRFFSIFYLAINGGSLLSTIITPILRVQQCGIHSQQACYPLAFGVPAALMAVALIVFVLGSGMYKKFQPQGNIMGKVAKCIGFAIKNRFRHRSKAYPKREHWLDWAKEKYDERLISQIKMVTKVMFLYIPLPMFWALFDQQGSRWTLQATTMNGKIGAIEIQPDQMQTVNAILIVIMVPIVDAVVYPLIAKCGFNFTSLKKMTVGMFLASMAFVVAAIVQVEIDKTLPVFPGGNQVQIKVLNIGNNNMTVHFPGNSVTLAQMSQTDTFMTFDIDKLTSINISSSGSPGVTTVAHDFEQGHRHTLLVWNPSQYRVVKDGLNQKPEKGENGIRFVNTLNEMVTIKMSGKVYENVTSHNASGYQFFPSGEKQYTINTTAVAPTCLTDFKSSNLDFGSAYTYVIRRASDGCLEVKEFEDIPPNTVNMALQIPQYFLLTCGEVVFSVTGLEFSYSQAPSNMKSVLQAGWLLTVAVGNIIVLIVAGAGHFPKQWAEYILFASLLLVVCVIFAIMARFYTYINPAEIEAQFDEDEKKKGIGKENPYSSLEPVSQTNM

[4] = biological target: T3, Solute carrier family 15 member 1 (Rattus norvegicus, UniProt P51574); experiment: Inhibition of rat recombinant PEPT1 expressed in Pichia pastoris GS115 assessed as [3H]GlySar uptake after 30s by dual-channel liquid scintillation counting analysis
T3 sequence (P51574 whole entry): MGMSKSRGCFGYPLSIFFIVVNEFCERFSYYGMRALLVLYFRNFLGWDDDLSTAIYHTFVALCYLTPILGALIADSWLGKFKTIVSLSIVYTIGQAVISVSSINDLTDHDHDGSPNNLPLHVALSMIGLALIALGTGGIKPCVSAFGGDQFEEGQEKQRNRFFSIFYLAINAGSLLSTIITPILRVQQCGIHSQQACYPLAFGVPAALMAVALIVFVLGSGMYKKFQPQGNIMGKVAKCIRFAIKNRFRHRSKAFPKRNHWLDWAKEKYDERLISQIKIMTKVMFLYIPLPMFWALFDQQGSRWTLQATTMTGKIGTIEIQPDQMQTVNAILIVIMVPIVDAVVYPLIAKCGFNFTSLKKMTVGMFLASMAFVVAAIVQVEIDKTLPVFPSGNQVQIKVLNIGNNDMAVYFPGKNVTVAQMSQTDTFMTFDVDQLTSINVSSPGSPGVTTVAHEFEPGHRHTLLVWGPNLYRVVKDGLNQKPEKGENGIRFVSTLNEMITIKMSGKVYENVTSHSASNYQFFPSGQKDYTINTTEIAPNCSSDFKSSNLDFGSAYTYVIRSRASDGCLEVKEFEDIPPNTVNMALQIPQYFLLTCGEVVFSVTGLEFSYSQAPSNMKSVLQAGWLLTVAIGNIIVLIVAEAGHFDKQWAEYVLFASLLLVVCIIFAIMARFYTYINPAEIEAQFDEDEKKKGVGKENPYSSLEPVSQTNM

[5] = biological target: T1, Solute carrier family 15 member 1; experiment: Drug uptake in Pichia pastoris GS115 expressing human recombinant PEPT1 at 0 degC measured immediately after drug addition by dual-channel liquid scintillation counting analysis; type: ADME
Procedure, shortened: (§1)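 Nonspecific binding of 5.0 µM [14C]oseltamivir is measured at 0°C in pH 6.5 phosphate buffer. The incubation is quenched immediately after adding the drug to the methanol-induced yeast suspension. Bound radioactivity is counted by liquid scintillation and expressed as pmol/OD600. Mean ± SE (n=6).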

[6] = biological target: T2, Solute carrier family 15 member 1; experiment: Drug uptake in Pichia pastoris GS115 expressing mouse recombinant PEPT1 at 0 degC measured immediately after drug addition by dual-channel liquid scintillation counting analysis; type: ADME; procedure, shortened: as §1
[7] = biological target: T3, Solute carrier family 15 member 1; experiment: Drug uptake in Pichia pastoris GS115 expressing rat recombinant PEPT1 at 0 degC measured immediately after drug addition by dual-channel liquid scintillation counting analysis; type: ADME; procedure, shortened: as §1
Komagataella pastoris [8] = experiment: Stability in Pichia pastoris GS115 expressing human recombinant PEPT1 at 5 uM measured for up to 30 mins by HPLC analysis; type: ADME, organism-based; conditions: 0.5 h
Procedure, shortened: (§2)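 [14C]oseltamivir 5.0 µM with [14C]PEG200 5.0 µM internal standard was incubated with induced GS115 cells (vector, human, mouse or rat PEPT1) at 24°C, pH 6.5, for up to 30 min. Reactions were quenched with 20% trichloroacetic acid and centrifuged at 4°C. Supernate was analysed by HPLC with radiochemical detection; retention 14.9 min for oseltamivir, 3.6 min for PEG200. n=6.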

Komagataella pastoris [9] = experiment: Stability in Pichia pastoris GS115 expressing mouse recombinant PEPT1 at 5 uM measured for up to 30 mins by HPLC analysis; type: ADME, organism-based; conditions: 0.5 h; procedure, shortened: as §2
Komagataella pastoris [10] = experiment: Stability in Pichia pastoris GS115 expressing rat recombinant PEPT1 at 5 uM measured for up to 30 mins by HPLC analysis; type: ADME, organism-based; conditions: 0.5 h; procedure, shortened: as §2
Komagataella pastoris [11] = experiment: Stability in Pichia pastoris GS115 at 5 uM measured for up to 30 mins by HPLC analysis; type: ADME, organism-based; conditions: 0.5 h; procedure, shortened: as §2

**Q.** Which fraction unbound [1] does the source give for `CCOC(=O)C1=C[C@@H](OC(CC)CC)[C@H](NC(C)=O)[C@@H](N)C1.O=P(O)(O)O` [OSELTAMIVIR PHOSPHATE] here?
**A.** 0.58

**Q.** And the IC50 [2]?
**A.** 27.4 mM

**Q.** And the IC50 [3]?
**A.** 10.7 mM

**Q.** What about the IC50 [4] of the same molecule?
**A.** 18.3 mM

**Q.** What about the Drug uptake [5] of the same molecule?
**A.** 0.2 pmol/OD

**Q.** And the Drug uptake [6]?
**A.** 0.2 pmol/OD

**Q.** And the Drug uptake [7]?
**A.** 0.2 pmol/OD

**Q.** And the Stability (Komagataella pastoris [8])?
**A.** Stable

**Q.** And the Stability (Komagataella pastoris [9])?
**A.** Stable

**Q.** And the Stability (Komagataella pastoris [10])?
**A.** Stable

**Q.** What about the Stability (Komagataella pastoris [11]) of the same molecule?
**A.** Stable
